Assay results published in ChEMBL document CHEMBL1127046, “Antitumor agents. 3. Synthesis and biological activity of 4 beta-alkyl derivatives containing hydroxy, amino, and amido groups of 4'-O-demethyl-4-desoxypodophyllotoxin as antitumor agents” (J Med Chem, 1993).
pIC50: −log10 of the molar value.

Tests used:
L1210 [1] = assay: The number of mice survived for 30 days at the dose of 20 (mg/kg/day); format: functional, Mus musculus
P388 [2] = assay: Cytotoxicity against P388 leukemia; format: functional, cell-based; settings: Mus musculus
[3] = Inhibition of DNA topoisomerase II from rat liver measured as 50% reduction in the amount of minicircle DNA relative to the control
Tubulin = Tubulin (Bos taurus, UniProt Q6B856+Q862L2+Q862F3); assay: Drug concentration needed to produce a 50% reduction of bovine brain tubulin polymerization relative to the control
L1210 [4] = assay: Antitumor activity in vivo expressed as the percentage increase in life span at the dose of 20 (mg/kg/day); format: functional, Mus musculus
L1210 [5] = assay: Increase in life span at the dose of 2.5 (mg/kg/day); format: functional, Mus musculus
ACHN = assay: Inhibition of growth of renal cancer ACHN cell line; format: functional; settings: Homo sapiens, read-out: ED50 (the source's name)
Outline: (§1)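 Human tumour cell lines plated and grown 24 h in a CO2 incubator, then exposed to compound for 96 or 4 h. Cells counted by hemocytometer. IC50 is the concentration giving 50% reduction in cell number versus untreated control.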

A549 = assay: Inhibition of growth of lung non-small cell carcinoma A-549 cell line; format: functional; settings: Homo sapiens, read-out: ED50 (the source's name)
Outline: (§2)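 Cells were seeded and cultured for 24 h, then exposed to drug for 96 or 4 h. Cells were counted by hemocytometer. IC50 is the concentration giving a 50% reduction in cell number relative to control.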

[6] = Inhibition of growth of colon carcinoma COLO 2-1 cell line; format: functional; settings: Homo sapiens, read-out: ED50 (the source's name); outline: as §2
COLO 320DM = assay: Inhibition of growth of colon carcinoma COLO 320DM cell line; format: functional; settings: Homo sapiens, read-out: ED50 (the source's name); outline: as §2
Homo sapiens = species: Homo sapiens; assay: Inhibition of growth of hepatoma HLE cell line; format: functional; settings: read-out: ED50 (the source's name); outline: as §2
[7] = Inhibition of growth of renal cancer G-402 cell line; format: functional; settings: Homo sapiens, read-out: ED50 (the source's name); outline: as §1
[8] = Inhibition of growth of hepatoma HLF cell line; format: functional; settings: Homo sapiens, read-out: ED50 (the source's name); outline: as §2
L1210 [9] = assay: The number of mice survived for 30 days at the dose of 2.5 (mg/kg/day); format: functional, Mus musculus
L1210 [10] = assay: Antitumor activity in vivo expressed as the percentage increase in life span at the dose of 2.5 (mg/kg/day); format: functional, Mus musculus
[11] = tested on: Lewis lung carcinoma cell line; assay: Antitumor activity in vivo expressed as the percentage increase in life span at the lewis lung dose of 0.77 (mg/kg/day); format: functional, Mus musculus
[12] = tested on: Lewis lung carcinoma cell line; assay: Antitumor activity in vivo expressed as the percentage increase in life span at the lewis lung dose of 1.3 (mg/kg/day); format: functional, Mus musculus
[13] = tested on: Lewis lung carcinoma cell line; assay: Antitumor activity in vivo expressed as the percentage increase in life span at the lewis lung dose of 2.3 (mg/kg/day); format: functional, Mus musculus
[14] = tested on: Lewis lung carcinoma cell line; assay: Antitumor activity in vivo expressed as the percentage increase in life span at the lewis lung dose of 4 (mg/kg/day); format: functional, Mus musculus
[15] = tested on: Lewis lung carcinoma cell line; assay: Mean body weight change after inoculation of 3.2 x 10 e 5 cells iv and administration of compounds iv from days 1-5 at the dose of 0.77 (mg/kg/day); format: functional, Mus musculus
Outline: (§3)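 Male BDF1 mice (5 weeks) given 3.2 x 10^5 Lewis lung carcinoma cells iv on day 0, then dosed iv on days 1–5. Seven mice per group, 14 controls. Mean body weight change (g) taken from day 0 to day 6.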

[16] = tested on: Lewis lung carcinoma cell line; assay: Mean body weight change after inoculation of 3.2 x 10 e 5 cells iv and administration of compounds iv from days 1-5 at the dose of 1.3 (mg/kg/day); format: functional, Mus musculus; outline: as §3
[17] = tested on: Lewis lung carcinoma cell line; assay: Mean body weight change after inoculation of 3.2 x 10 e 5 cells iv and administration of compounds iv from days 1-5 at the dose of 2.3 (mg/kg/day); format: functional, Mus musculus; outline: as §3
[18] = tested on: Lewis lung carcinoma cell line; assay: Percentage inhibition of tumor growth at the dose of 2.3 (mg/kg/ day); format: functional, Mus musculus
Outline: (§4)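 Lewis lung carcinoma fragments (2 mm3) implanted sc into male BDF1 mice (5 weeks) on day 0. Compound given iv on days 4–8, in saline or saline with 3.5% DMSO and 6.5% Tween 80. Seven mice per group, 10 controls. Percent inhibition from mean tumour weight versus control on day 17; p<0.05, 0.01 or 0.001 versus control.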

[19] = tested on: Lewis lung carcinoma cell line; assay: Percentage inhibition of tumor growth at the dose of 4 (mg/kg/ day); format: functional, Mus musculus; outline: as §4
[20] = tested on: Lewis lung carcinoma cell line; assay: Mean body weight change after inoculation of 3.2 x 10 e 5 cells iv and administration of compounds iv from days 1-5 at the dose of 4 (mg/kg/day); format: functional, Mus musculus; outline: as §3
P388 [21] = assay: Increased life span at the P388 dose of 0.8 (mg/kg/day); format: functional, Mus musculus
Outline: (§5)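 P388 leukaemia, 1 × 10^6 cells given sc to male CDF1 mice (5 weeks old) on day 0. Drug was dosed iv on days 1–5 in saline with 3.5% DMSO and 6.5% Tween 80. Groups had 7 mice; controls had 10. ILS was calculated from mean survival time of treated versus control mice, excluding 30-day survivors.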

P388 [22] = assay: Increased life span at the P388 dose of 1.3 (mg/kg/day); format: functional, Mus musculus; outline: as §5
[23] = Inhibition of growth of lung non-small cell carcinoma PC-7 cell line; format: functional; settings: Homo sapiens, read-out: ED50 (the source's name); outline: as §2
[24] = Inhibition of growth of lung small cell carcinoma RERF-LC-MA cell line; format: functional; settings: Homo sapiens; read-out: ED50 (the source's name); outline: as §2
SBC-3 = assay: Inhibition of growth of lung small cell carcinoma SBC-3 cell line; format: functional; settings: Homo sapiens, read-out: ED50 (the source's name); outline: as §1
P388 [25] = assay: Increased life span at the P388 dose of 2.3 (mg/kg/day); format: functional, Mus musculus; outline: as §5

CCCCCCN(C)CC[C@@H]1c2cc3c(cc2[C@@H](c2cc(OC)c(O)c(OC)c2)[C@H]2C(=O)OCC12)OCO3.Cl (some centres not stated)
Survivors (L1210 [1]): 6 | pIC50 (P388 [2]): 7.72 | pIC50 [3]: 4.21 | IC50 (Tubulin): > 167 µM | ILS max (L1210 [4]): 106%

COc1cc([C@@H]2c3cc4c(cc3[C@@H](CCN(C)C)C3COC(=O)[C@@H]32)OCO4)cc(OC)c1O.Cl (some centres not stated)
ILS max (L1210 [5]): 67% | pIC50 (P388 [2]): 7.22 | pIC50 [3]: 4.44 | IC50 (Tubulin): > 100 µM

COc1cc([C@@H]2c3cc4c(cc3[C@@H](CCN(C)CCN(C)C)C3COC(=O)[C@@H]32)OCO4)cc(OC)c1O.Cl.Cl (some centres not stated)
EC50 (ACHN): 2 µg/mL | EC50 (A549): 0.82 µg/mL | EC50 [6]: 13 µg/mL | EC50 (COLO 320DM): 2 µg/mL | EC50 (Homo sapiens): 0.23 µg/mL | EC50 [7]: 0.33 µg/mL | EC50 [8]: 2.8 µg/mL | Survivors (L1210 [9]): 6 | ILS max (L1210 [10]): 103% | ILS max [11]: 38% | ILS max [12]: 72% | ILS max [13]: 90% | ILS max [14]: 209% | bwc [15]: 0.44 g | bwc [16]: 0.2 g | bwc [17]: -0.7 g | Inhibition [18]: 51% | Inhibition [19]: 95% | bwc [20]: -2.9 g | pIC50 (P388 [2]): 9.00 | ILS max (P388 [21]): 116% | ILS max (P388 [22]): 196% | EC50 [23]: 3.5 µg/mL | EC50 [24]: 14 µg/mL | EC50 (SBC-3): 0.41 µg/mL | pIC50 [3]: 4.49 | IC50 (Tubulin): > 99 µM | ILS max (P388 [25]): 236%
